Results as given in publication PMC2903386 (The Journal of Biological Chemistry, 2010).
Values belong to the molecule of their own block, whether it stands above or below them.

Legend:
cathepsin B = cathepsin B (Homo sapiens, UniProt P07858); test: Cleavage by purified cathepsin B; assay type: in vitro ADME; conditions: 5 μM Cy5-labeled peptide, 50 nM enzyme, 2 h, Tricine gel, UVP software
Method in brief: (§1)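 Commercial active purified enzymes were each used at 50 nM with 5 μM Cy5-labeled test peptide in the manufacturer's recommended buffer. The figure legend gives 2 h; the methods text gives 4 h. Samples were boiled 1 min in Tricine sample buffer, run on 10–20% Tricine gels and imaged (ex 628 ± 20 nm, em >700 nm). Percent cleaved versus uncleaved was quantitated from gel fluorescence.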

kallikrein 5 = kallikrein 5 (Homo sapiens, UniProt Q9Y337); test: Cleavage by purified kallikrein 5; assay type: in vitro ADME; conditions: 5 μM Cy5-labeled peptide, 50 nM enzyme, 2 h, Tricine gel, UVP software
Method in brief: as §1

factor XIIa = factor XIIa (Homo sapiens, UniProt P00748); test: Cleavage by purified factor XIIa; assay type: in vitro ADME; conditions: 5 μM Cy5-labeled peptide, 50 nM enzyme, 2 h, Tricine gel, UVP software
Method in brief: as §1

[1] = Cleavage of ACPP by PyMT tumor cystic fluid; assay type: in vitro ADME, mouse; conditions: 5 μM Cy5-labeled peptide, 2% cystic fluid from PyMT tumors, 2 h, 37 °C, gel
Method in brief: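 Cystic fluid was aspirated with a 28-gauge syringe from surgically exposed fluid-filled mammary tumor nodules of PyMT mice. 5 μM Cy5 peptide in PBS with 1 μM ZnCl2 was digested with cystic fluid (2%) at 37 °C. Aliquots were taken from 20 min to 18 h, with 2 h reported. Protease inhibitors (e.g. Ca-DTPA, TPEN, aprotinin, E-64, leupeptin, pepstatin A) were used at manufacturers' recommended concentrations. Read-out was gel fluorescence.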

legumain = legumain (Homo sapiens, UniProt Q99538); test: Cleavage by purified legumain; assay type: in vitro ADME; conditions: purified enzyme; data not shown
matriptase = matriptase (Homo sapiens, UniProt Q9Y5Y6); test: Cleavage by purified matriptase; assay type: in vitro ADME; conditions: purified enzyme; data not shown
thrombin = thrombin (Homo sapiens, UniProt P00734); test: Cleavage by purified thrombin; assay type: in vitro ADME; conditions: 5 μM Cy5-labeled peptide, 50 nM enzyme, 2 h, Tricine gel, UVP software
Method in brief: as §1

factor VIIa = test: Cleavage by purified factor VIIa; assay type: in vitro ADME; conditions: human
Method in brief: as §1

factor XIa = factor XIa (Homo sapiens, UniProt P03951); test: Cleavage by purified factor XIa; assay type: in vitro ADME; conditions: 5 μM Cy5-labeled peptide, 50 nM enzyme, 2 h, Tricine gel, UVP software
Method in brief: as §1

MMP-14 = test: Cleavage by purified MMP-14; assay type: in vitro ADME
Method in brief: as §1

Tumor uptake = assay type: in vivo; conditions: nude, mouse, tumor (MDA-MB-435 M4A4 xenograft), iv, 10 nmol
Method in brief: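 After imaging, mice were euthanized with isoflurane. 30 mg of each tissue was homogenized in 100 μl Tris pH 7.6 with 1% SDS, heated to 85 °C for 10 min, microwaved 10 s and spun at 20,500 × g for 15 min, then imaged. Tissue-specific spiked standards calibrated fluorescence. SUV = tissue peptide molality ÷ injected dose (mol/kg body weight). Values are means ± S.D.; two-tailed t tests.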

[2] = target: tissue plasminogen activator (Homo sapiens, UniProt P00750); test: Cleavage by purified tissue plasminogen activator; assay type: in vitro ADME; conditions: 5 μM Cy5-labeled peptide, 50 nM enzyme, 2 h, Tricine gel, UVP software
Method in brief: as §1

cathepsin H = test: Cleavage by purified cathepsin H; assay type: in vitro ADME; conditions: human
Method in brief: as §1

cathepsin L = cathepsin L (Homo sapiens, UniProt P07711); test: Cleavage by purified cathepsin L; assay type: in vitro ADME; conditions: 5 μM Cy5-labeled peptide, 50 nM enzyme, 2 h, Tricine gel, UVP software
Method in brief: as §1

MMP12 = MMP12 (Homo sapiens, UniProt P39900); test: Cleavage by purified MMP12; assay type: in vitro ADME; conditions: purified enzyme; at times only visible upon gel overexposure
MMP-8 = MMP-8 (Homo sapiens, UniProt P22894); test: Cleavage by purified MMP-8; assay type: in vitro ADME; conditions: purified enzyme; data not shown
pancreatic elastase = pancreatic elastase (Sus scrofa, UniProt P00772); test: Cleavage by pancreatic elastase; assay type: in vitro ADME, porcine; conditions: 5 μM Cy5-labeled peptide, pancreatic elastase (ELA-1), gel
Method in brief: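 5 μM Cy5-labeled test peptide was exposed to pancreatic elastase (ELA-1), with or without 60 μM α1-antitrypsin. Neutrophil/leukocyte elastase (two sources) and tumor extract (2.0 to 0.25%) were tested in parallel. Cleavage was read from fluorescent Tricine gel electrophoresis.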

PyMT mammary tumors = test: Fluorescence imaging contrast in PyMT tumor-bearing mice; assay type: in vivo, mouse
Method in brief: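 PyMT transgenic mice bearing spontaneous mammary tumors were anesthetized with ketamine 80 mg/kg plus midazolam 5 mg/kg (1:1) and weighed. They were injected via the tail vein with Cy5 peptide: free peptide 100 μl of 100 μM (10 nmol) or albumin-reactive peptide 100 μl of 30 μM (3 nmol). Maestro imaging (ex 640 ± 24 nm, em >700 nm) was done at 6 h or 48 h, comparing tumor with adjacent normal tissue.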

factor Xa = factor Xa (Homo sapiens, UniProt P00742); test: Cleavage by purified factor Xa; assay type: in vitro ADME; conditions: 5 μM Cy5-labeled peptide, 50 nM enzyme, 2 h, Tricine gel, UVP software
Method in brief: as §1

[3] = target: urokinase plasminogen activator (Homo sapiens, UniProt P00749); test: Cleavage by purified urokinase plasminogen activator; assay type: in vitro ADME
Method in brief: as §1

MMP-2 = MMP-2 (Homo sapiens, UniProt P08253); test: Cleavage by purified MMP-2; assay type: in vitro ADME; conditions: 5 μM Cy5-labeled peptide, 50 nM enzyme, 2 h, Tricine gel, UVP software
Method in brief: as §1

MMP-13 = MMP-13 (Homo sapiens, UniProt P45452); test: Cleavage by purified MMP-13; assay type: in vitro ADME; conditions: purified enzyme; data not shown
factor IXa = factor IXa (Homo sapiens, UniProt P00740); test: Cleavage by purified factor IXa; assay type: in vitro ADME; conditions: 5 μM Cy5-labeled peptide, 50 nM enzyme, 2 h, Tricine gel, UVP software
Method in brief: as §1

[4] = Tumor standardized uptake value; assay type: in vivo; conditions: PyMT, mouse, iv, 10 nmol
leukocyte elastase = leukocyte elastase (Homo sapiens, UniProt P08246); test: Cleavage by leukocyte elastase; assay type: in vitro ADME; conditions: 5 μM Cy5-labeled peptide, leukocyte elastase (ELA-2 from a different source), gel
Method in brief: (§2)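 Commercial active-form purified enzyme at 50 nm was incubated with 5 μm Cy5-labeled peptide in the manufacturer's recommended buffer. Samples were mixed with Tricine sample buffer, boiled 1 min, and resolved on 10–20% Tricine acrylamide gels. Gels were imaged quantitatively at excitation 628 ± 20 nm and emission >700 nm, and the percentage of cleaved versus uncleaved peptide was quantified.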

MMP-9 = MMP-9 (Homo sapiens, UniProt P14780); test: Cleavage by purified MMP-9; assay type: in vitro ADME; conditions: 5 μM Cy5-labeled peptide, 50 nM enzyme, 2 h, Tricine gel, UVP software
Method in brief: as §1

neutrophil elastase = test: 50 nM enzyme in the manufacturer's recommended buffer; conditions: up to 4 h
plasmin [5] = test: 50 nM plasmin; conditions: human recombinant, 37 °C, up to 2 h
trypsin = trypsin (Bos taurus, UniProt P00760); test: Cleavage by purified trypsin; assay type: in vitro ADME, bovine; conditions: Cy5-labeled ACPP, gel (supplemental Fig. 4)
Method in brief: as §2

plasmin [6] = target: plasmin (Homo sapiens, UniProt P00747); test: Effect of inhibitor on plasmin cleavage of RLQLKL ACPP; assay type: biochemical; conditions: 5 μM Cy5-labeled RLQLKL ACPP, gel
[7] = Effect of inhibitors on cleavage of RLQLKL ACPP by tumor extract; assay type: biochemical, mouse; conditions: 5 μM Cy5-labeled RLQLKL ACPP, tumor extract 2.0 to 0.25%; 60 μM α1-antitrypsin; gel
Method in brief: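 Fresh tumor tissue was gently homogenized in PBS on ice and spun at 14,000 × g for 1 min; the supernatant served as the extract. The 5 μm Cy5 peptide was digested at 37 °C in PBS containing 1 μm ZnCl2, with or without 60 μm α1-antitrypsin. Aliquots were taken from 20 min to 18 h, with the 2-h point reported. Cleavage was quantified by Tricine gel and fluorescence imaging.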

[8] = Effect of inhibitors on cleavage of RLQLKL ACPP by PyMT tumor cystic fluid; assay type: biochemical, mouse; conditions: 5 μM Cy5-labeled RLQLKL ACPP, 2% cystic fluid, 2 h; 5 mM Ca-DTPA, 50 μM TPEN, 18 μM SB3CT, 50 nM GM6001, 0.26 μM prinomastat, 150 nM aprotinin, 100 μM leupeptin, 60 μM α1-antitrypsin; gel
Method in brief: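 Cystic fluid was aspirated by syringe from surgically exposed fluid-filled mammary tumor nodules of PyMT mice. The 5 μm Cy5 peptide was incubated at 37 °C for 2 h in PBS with 1 μm ZnCl2. Inhibitors were used at manufacturer-recommended concentrations, including 10 μm E-64, 1 μm pepstatin A, protease inhibitor mixture III (1:1000) and mixture III plus DTPA. Cleavage was read by Tricine gel electrophoresis and Cy5 fluorescence imaging.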

tissue plasminogen activator, sequence (P00750 36-562): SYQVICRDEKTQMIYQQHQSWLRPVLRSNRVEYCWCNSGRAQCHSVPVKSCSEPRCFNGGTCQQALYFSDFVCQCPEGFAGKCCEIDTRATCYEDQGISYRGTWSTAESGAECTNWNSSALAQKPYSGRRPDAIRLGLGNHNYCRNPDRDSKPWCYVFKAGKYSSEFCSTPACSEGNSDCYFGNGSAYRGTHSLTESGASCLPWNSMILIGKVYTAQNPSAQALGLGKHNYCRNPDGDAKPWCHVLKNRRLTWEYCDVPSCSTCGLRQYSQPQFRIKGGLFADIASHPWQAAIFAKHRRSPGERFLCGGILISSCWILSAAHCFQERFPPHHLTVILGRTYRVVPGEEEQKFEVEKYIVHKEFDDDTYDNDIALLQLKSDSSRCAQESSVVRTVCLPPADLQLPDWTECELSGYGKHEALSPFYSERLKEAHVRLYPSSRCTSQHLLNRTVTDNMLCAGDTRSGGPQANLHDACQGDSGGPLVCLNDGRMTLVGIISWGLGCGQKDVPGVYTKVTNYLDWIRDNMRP
factor XIIa, sequence (P00748 373-615 limits assumed): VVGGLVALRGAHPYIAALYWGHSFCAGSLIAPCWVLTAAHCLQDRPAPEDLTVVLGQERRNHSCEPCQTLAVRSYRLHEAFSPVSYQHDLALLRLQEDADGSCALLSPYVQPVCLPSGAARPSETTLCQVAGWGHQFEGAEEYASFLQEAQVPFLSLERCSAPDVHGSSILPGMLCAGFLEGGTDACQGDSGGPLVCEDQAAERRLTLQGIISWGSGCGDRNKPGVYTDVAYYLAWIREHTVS
factor Xa, sequence (P00742 235-488 limits assumed): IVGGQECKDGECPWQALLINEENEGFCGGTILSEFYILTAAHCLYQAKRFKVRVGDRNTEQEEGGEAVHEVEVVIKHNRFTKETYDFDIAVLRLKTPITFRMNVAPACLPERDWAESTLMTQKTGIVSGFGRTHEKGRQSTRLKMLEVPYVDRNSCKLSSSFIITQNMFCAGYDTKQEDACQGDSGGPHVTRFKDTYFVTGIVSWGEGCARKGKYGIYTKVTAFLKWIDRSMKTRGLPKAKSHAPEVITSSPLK
factor Xa, sequence (P00742 41-179 partner limits assumed): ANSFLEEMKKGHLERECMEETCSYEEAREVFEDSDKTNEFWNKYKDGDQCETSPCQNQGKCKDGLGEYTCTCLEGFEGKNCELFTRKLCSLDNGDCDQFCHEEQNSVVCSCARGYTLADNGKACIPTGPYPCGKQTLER
factor IXa, sequence (P00740 227-461 limits assumed): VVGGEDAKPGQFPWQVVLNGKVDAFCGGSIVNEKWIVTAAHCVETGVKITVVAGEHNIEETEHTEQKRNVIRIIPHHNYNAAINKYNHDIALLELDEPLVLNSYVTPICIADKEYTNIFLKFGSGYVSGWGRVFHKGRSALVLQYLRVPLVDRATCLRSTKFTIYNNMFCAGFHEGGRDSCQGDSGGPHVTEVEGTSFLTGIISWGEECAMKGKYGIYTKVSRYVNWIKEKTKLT
factor IXa, sequence (P00740 47-191 partner limits assumed): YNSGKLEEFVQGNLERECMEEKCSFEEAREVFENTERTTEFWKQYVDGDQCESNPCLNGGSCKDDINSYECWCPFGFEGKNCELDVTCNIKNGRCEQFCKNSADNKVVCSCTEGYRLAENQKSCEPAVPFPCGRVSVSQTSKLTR
MMP-9, sequence (P14780 107-707 limits assumed): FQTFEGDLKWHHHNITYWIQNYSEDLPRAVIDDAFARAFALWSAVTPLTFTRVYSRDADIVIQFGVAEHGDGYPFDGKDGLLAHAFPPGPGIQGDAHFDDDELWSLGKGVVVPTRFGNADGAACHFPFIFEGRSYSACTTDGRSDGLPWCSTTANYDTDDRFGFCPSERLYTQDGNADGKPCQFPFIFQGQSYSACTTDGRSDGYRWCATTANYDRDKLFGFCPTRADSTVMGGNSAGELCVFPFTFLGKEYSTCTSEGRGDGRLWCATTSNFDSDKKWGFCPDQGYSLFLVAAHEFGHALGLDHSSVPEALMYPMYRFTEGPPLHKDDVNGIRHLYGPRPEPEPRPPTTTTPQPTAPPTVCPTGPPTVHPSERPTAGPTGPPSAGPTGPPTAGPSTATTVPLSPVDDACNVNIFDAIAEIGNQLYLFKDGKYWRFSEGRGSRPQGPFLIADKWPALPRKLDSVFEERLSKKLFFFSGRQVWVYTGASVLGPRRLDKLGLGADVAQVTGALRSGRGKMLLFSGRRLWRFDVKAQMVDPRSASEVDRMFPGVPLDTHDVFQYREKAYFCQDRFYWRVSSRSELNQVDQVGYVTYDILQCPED
cathepsin L, sequence (P07711 114-333): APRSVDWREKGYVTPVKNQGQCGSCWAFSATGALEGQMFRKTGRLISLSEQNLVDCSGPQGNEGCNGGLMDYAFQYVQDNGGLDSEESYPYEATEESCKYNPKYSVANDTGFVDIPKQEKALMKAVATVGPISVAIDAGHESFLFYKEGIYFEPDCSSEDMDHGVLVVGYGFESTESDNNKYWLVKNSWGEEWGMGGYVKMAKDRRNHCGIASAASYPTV
trypsin, sequence (P00760 24-246): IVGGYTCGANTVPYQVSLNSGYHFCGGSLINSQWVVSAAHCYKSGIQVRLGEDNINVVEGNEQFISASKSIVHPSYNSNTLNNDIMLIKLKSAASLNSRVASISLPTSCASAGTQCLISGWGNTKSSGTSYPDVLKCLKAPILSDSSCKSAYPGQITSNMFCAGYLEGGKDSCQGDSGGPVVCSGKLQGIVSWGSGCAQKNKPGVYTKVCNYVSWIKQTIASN
legumain, sequence (Q99538 18-323 limits assumed, species assumed): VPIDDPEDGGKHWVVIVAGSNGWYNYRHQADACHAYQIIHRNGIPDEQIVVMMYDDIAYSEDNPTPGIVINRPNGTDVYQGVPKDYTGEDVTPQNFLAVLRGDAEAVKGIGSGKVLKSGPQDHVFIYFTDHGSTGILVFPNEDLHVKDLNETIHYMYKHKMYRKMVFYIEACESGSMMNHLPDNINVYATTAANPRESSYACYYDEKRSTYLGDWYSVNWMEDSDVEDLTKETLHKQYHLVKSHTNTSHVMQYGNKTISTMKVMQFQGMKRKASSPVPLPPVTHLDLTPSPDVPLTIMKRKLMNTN
MMP-2, sequence (P08253 110-660): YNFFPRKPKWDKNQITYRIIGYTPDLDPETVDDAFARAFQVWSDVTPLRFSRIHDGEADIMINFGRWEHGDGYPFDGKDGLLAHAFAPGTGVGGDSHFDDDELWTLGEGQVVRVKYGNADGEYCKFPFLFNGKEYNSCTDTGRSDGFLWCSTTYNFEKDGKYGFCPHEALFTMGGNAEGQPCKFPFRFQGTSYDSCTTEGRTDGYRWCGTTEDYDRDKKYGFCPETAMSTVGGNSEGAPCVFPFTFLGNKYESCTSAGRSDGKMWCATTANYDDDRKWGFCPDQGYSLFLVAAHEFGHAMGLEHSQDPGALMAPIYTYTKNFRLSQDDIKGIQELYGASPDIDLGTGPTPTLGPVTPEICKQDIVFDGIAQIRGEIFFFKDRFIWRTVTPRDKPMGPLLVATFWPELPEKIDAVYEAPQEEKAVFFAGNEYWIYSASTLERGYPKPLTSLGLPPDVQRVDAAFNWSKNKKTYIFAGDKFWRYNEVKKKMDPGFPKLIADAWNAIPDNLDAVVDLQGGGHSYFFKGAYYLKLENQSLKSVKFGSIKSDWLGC
kallikrein 5, sequence (Q9Y337 67-293 limits assumed): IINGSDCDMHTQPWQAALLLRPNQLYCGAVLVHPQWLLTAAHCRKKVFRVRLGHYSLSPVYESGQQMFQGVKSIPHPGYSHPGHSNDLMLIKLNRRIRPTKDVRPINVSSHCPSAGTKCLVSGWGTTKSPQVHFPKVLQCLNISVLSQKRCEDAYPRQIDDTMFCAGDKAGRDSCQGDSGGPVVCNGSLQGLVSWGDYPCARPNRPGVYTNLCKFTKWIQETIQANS
matriptase, sequence (Q9Y5Y6 615-855 limits assumed, species assumed): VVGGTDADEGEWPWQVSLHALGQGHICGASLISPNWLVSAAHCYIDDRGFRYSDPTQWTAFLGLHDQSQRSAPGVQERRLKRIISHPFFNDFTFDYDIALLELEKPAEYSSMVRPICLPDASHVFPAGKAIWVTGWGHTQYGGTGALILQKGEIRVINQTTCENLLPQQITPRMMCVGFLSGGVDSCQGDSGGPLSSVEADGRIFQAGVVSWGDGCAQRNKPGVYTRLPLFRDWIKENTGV
plasmin (Homo sapiens, UniProt P00747), sequence (P00747 581-810 limits assumed): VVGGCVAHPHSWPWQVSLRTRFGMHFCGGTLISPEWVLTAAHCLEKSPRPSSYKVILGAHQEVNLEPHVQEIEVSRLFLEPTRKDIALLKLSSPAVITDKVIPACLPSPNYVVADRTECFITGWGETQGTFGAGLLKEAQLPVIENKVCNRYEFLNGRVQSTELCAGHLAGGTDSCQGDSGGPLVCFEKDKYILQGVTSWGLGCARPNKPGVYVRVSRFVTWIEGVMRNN
plasmin (Homo sapiens, UniProt P00747), sequence (P00747 97-580 partner limits assumed): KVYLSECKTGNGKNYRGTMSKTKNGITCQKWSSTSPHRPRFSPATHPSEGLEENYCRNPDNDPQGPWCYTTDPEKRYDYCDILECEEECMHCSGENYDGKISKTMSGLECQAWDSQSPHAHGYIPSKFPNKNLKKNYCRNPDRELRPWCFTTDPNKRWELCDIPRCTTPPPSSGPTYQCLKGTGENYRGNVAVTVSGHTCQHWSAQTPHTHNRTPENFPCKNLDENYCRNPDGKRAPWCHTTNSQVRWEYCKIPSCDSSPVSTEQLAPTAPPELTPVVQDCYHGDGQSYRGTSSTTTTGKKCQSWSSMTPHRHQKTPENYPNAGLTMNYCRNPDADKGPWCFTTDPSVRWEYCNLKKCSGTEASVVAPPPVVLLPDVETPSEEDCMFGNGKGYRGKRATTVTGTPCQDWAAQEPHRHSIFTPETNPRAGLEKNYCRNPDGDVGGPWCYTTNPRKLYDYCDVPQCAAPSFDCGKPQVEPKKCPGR
MMP12, sequence (P39900 106-268 limits assumed): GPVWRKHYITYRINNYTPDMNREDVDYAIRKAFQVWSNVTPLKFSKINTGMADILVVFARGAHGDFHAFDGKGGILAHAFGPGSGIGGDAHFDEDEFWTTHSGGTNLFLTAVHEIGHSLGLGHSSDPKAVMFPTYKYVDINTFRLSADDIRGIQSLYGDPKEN

Molecule: CC[N+]1=C(C=CC=CC=C2N(CCCCCC(=O)NCCN3C(=O)CC(SC[C@@H](NC(=O)[C@@H](CCCNC(=N)N)NC(=O)[C@@H](CCCNC(=N)N)NC(=O)[C@@H](CCCNC(=N)N)NC(=O)[C@@H](CCCNC(=N)N)NC(=O)[C@@H](CCCNC(=N)N)NC(=O)[C@@H](CCCNC(=N)N)NC(=O)[C@@H](CCCNC(=N)N)NC(=O)[C@@H](CCCNC(=N)N)NC(=O)[C@@H](CCCNC(=N)N)NC(=O)[C@H](CC(C)C)NC(=O)[C@H](CCCCN)NC(=O)[C@H](CC(C)C)NC(=O)[C@H](CCC(N)=O)NC(=O)[C@H](CC(C)C)NC(=O)[C@H](CCCNC(=N)N)NC(=O)CCCCCNC(=O)[C@@H](CCC(=O)O)NC(=O)[C@@H](CCC(=O)O)NC(=O)[C@@H](CCC(=O)O)NC(=O)[C@@H](CCC(=O)O)NC(=O)[C@@H](CCC(=O)O)NC(=O)[C@@H](CCC(=O)O)NC(=O)[C@@H](CCC(=O)O)NC(=O)[C@@H](CCC(=O)O)NC(=O)[C@H](N)CCC(=O)O)C(N)=O)C3=O)c3ccc(S(=O)(=O)O)cc3C2(C)C)C(C)(C)c2cc(S(=O)(=O)[O-])ccc21 (stereo partly shown) [RLQLKL ACPP]
percentage of cleavage by cathepsin B (cathepsin B): less than 3%
percentage of cleavage by kallikrein 5 (kallikrein 5): less than 3%
percentage of cleavage by factor XIIa (factor XIIa): less than 3%
cleavage by cystic fluid (in words) [1]: similarly to tumor tissue extracts
cleavage by legumain (in words) (legumain): no cleavage
cleavage by matriptase (in words) (matriptase): no cleavage
percentage of cleavage by thrombin (thrombin): less than 3%
metabolised at 2 h, 5 μM (factor VIIa): < 3%
percentage of cleavage by factor XIa (factor XIa): less than 3%
metabolised at 2 h, 5 μM (MMP-14): < 3%
SUV at 6 h (Tumor uptake): 0.7 ± 0.27 SUV
percentage of cleavage by tissue plasminogen activator [2]: less than 3%
metabolised at 2 h, 5 μM (cathepsin H): < 3%
percentage of cleavage by cathepsin L (cathepsin L): less than 3%
cleavage by MMP12 (in words) (MMP12): minimal cleavage
cleavage by MMP-8 (in words) (MMP-8): no cleavage
cleavage by pancreatic elastase (in words) (pancreatic elastase): effectively cleaved
skin uptake versus PLGLAG ACPP (in words) (PyMT mammary tumors; live mice, 100 μl of 100 μM Cy5-labeled ACPP, imaged 6 h post injection): significantly less
percentage of cleavage by factor Xa (factor Xa): less than 3%
percentage of cleavage by urokinase plasminogen activator ([3]; 5 μM Cy5-labeled peptide, 50 nM enzyme, 2 h, Tricine gel, UVP software): less than 3%
cleavage by urokinase (in words) ([3]; purified enzyme, data not shown): no cleavage
percentage of cleavage by MMP-2 (MMP-2): less than 3%
cleavage by MMP-13 (in words) (MMP-13): no cleavage
percentage of cleavage by factor IXa (factor IXa): less than 3%
SUV at 6 h [4]: 0.39 ± 0.14 SUV
cleavage by leukocyte elastase (in words) (leukocyte elastase): effectively cleaved
percentage of cleavage by MMP-9 (MMP-9): less than 3%

Molecule: H2N-e9-(ahx)-RLQLK(Ac)L-r9-c-(Cy5)-NH2
fragment found (neutrophil elastase): K(Ac)Lr9c-(Cy5), major
not cleaved (plasmin [5]): not cleaved by plasmin (2 h)

The next lines start with results.

cleavage by trypsin (in words) (trypsin): efficiently cleaved
Molecule: GMMYRS [GMMYRS ACPP]
fluorescence contrast in tumors relative to adjacent normal tissue (in words) (PyMT mammary tumors; PyMT mice, Cy5-labeled ACPP i.v., 6 h, data not shown): little fluorescence contrast

inhibition of plasmin cleavage of RLQLKL ACPP (in words) (plasmin [6]): did inhibit
B1: serpin F2/α2-antiplasmin: plasmin-specific inhibitor (protein, UniProt P08697 40-491, looked up)
Alpha-2-antiplasmin: NQEQVSPLTLLKLGNQEPGGQTALKSPPGVCSRDPTPEQTHRLARAMMAFTADLFSLVAQTSTCPNLILSPLSVALALSHLALGAQNHTLQRLQQVLHAGSGPCLPHLLSRLCQDLGPGAFRLAARMYLQKGFPIKEDFLEQSEQLFGAKPVSLTGKQEDDLANINQWVKEATEGKIQEFLSGLPEDTVLLLLNAIHFQGFWRNKFDPSLTQRDSFHLDEQFTVPVEMMQARTYPLRWFLLEQPEIQVAHFPFKNNMSFVVLVPTHFEWNVSQVLANLSWDTLHPPLVWERPTKVRLPKLYLKHQMDLVATLSQLGLQELFQAPDLRGISEQSLVVSGVQHQSTLELSEVGVEAAAATSIAMSRMSLSSFSVNRPFLFFIFEDTTGLPLFVGSVRNPNPSAPRELKEQQDSPGNKDFLQSLKGFPRGDKLFGPDLKLVPPMEEDYPQFGSPK
inhibition of tumor extract cleavage of RLQLKL ACPP (in words) [7]: did not inhibit
inhibition of cystic fluid cleavage of RLQLKL ACPP (in words) [8]: did not inhibit
